Where two headings read alike, the source gives them in different places.
Legend:
[1] = system: SARS-CoV-2/NL/2020; assay: Plaque reduction assay; type: cell-based; conditions: for dose-dependent inhibitory activity: any of the tested SARS-CoV-2 strains, up to 50 μM
[2] = system: SARS-CoV-2; conditions: virus yield reduction assay, 48 h, infected Vero E6 cells; cited from earlier work
[3] = system: human prostaglandin E synthase type 2 (PGES-2); conditions: cited from earlier work
[4] = system: SARS-CoV-2; conditions: 4-day cytopathic effect protection assay, Vero E6 cells; cited from earlier work
[5] = system: CCoV; conditions: dog, po, 1 mg/kg; cited from earlier work
[6] = system: HCoV-229E; assay: microbe, parasite or virus in culture; type: cell-based; conditions: Human coronavirus 229E, MRC5, read-out: EC50 (CI)
[7] = system: MRC-5 cells; assay: MTT cell viability assay in MRC-5 cells; type: cell-based, human; conditions: in words
In short: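 Human fibroblast MRC-5 cells exposed to test compound for 72 h; viability read by MTT (3-(4,5-dimethylthiazol-2-yl)-2,5-diphenyl tetrazolium bromide) assay. CC50 taken as the compound concentration that inhibits cell viability by 50%.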

COc1ccc2c(c1)c(CC(=O)NCCOCCOCC(=O)N[C@H](C(=O)N1C[C@H](O)C[C@H]1C(=O)N[C@@H](C)c1ccc(-c3scnc3C)cc1)C(C)(C)C)c(C)n2C(=O)c1ccc(Cl)cc1 [Compound 4, (2S,4R)-1-((S)-2-(tert-butyl)-14-(1-(4-chlorobenzoyl)-5-methoxy-2-methyl-1H-indol-3-yl)-4,13-dioxo-6,9-dioxa-3,12-diazatetradecanoyl)-4-hydroxy-N-((S)-1-(4-(4-methylthiazol-5-yl)phenyl)ethyl)pyrrolidine-2-carboxamide]
dose-dependent inhibitory activity [1]: did not show dose-dependent inhibitory activity | activity in PRA ([1]; in words): not active

COc1ccc2c(c1)c(CC(=O)NCCCCC(=O)N[C@H](C(=O)N1C[C@H](O)C[C@H]1C(=O)N[C@@H](C)c1ccc(-c3scnc3C)cc1)C(C)(C)C)c(C)n2C(=O)c1ccc(Cl)cc1 [Compound 2, (2S,4R)-1-((S)-2-(5-(2-(1-(4-chlorobenzoyl)-5-methoxy-2-methyl-1H-indol-3-yl)acetamido)pentanamido)-3,3-dimethylbutanoyl)-4-hydroxy-N-((S)-1-(4-(4-methylthiazol-5-yl)phenyl)ethyl)pyrrolidine-2-carboxamide]
dose-dependent inhibitory activity [1]: did not show dose-dependent inhibitory activity

COc1ccc2c(c1)c(CC(=O)O)c(C)n2C(=O)c1ccc(Cl)cc1 [INM, Indomethacin]
EC50 [2]: 100 µM | PGES-2 inhibition [3]: low nanomolar range | EC50 [4]: > 400 µM | in vivo antiviral efficacy [5]: in vivo antiviral efficacy

COc1ccc2c(c1)c(CC(=O)NCCN1CCN(C(=O)CCC(=O)N[C@H](C(=O)N3C[C@H](O)C[C@H]3C(=O)N[C@@H](C)c3ccc(-c4scnc4C)cc3)C(C)(C)C)CC1)c(C)n2C(=O)c1ccc(Cl)cc1 [Compound 5, (2S,4R)-1-((S)-2-(4-(4-(2-(2-(1-(4-chlorobenzoyl)-5-methoxy-2-methyl-1H-indol-3-yl)acetamido)ethyl)piperazin-1-yl)-4-oxobutanamido)-3,3-dimethylbutanoyl)-4-hydroxy-N-((S)-1-(4-(4-methylthiazol-5-yl)phenyl)ethyl)pyrrolidine-2-carboxamide]
EC50 [6]: 3.4 µM | cytotoxicity [7]: did not show significant cytotoxicity

COc1ccc2c(c1)c(CC(=O)NCCCCCCC(=O)N[C@H](C(=O)N1C[C@H](O)C[C@H]1C(=O)N[C@@H](C)c1ccc(-c3scnc3C)cc1)C(C)(C)C)c(C)n2C(=O)c1ccc(Cl)cc1 [Compound 3, (2S,4R)-1-((S)-2-(7-(2-(1-(4-chlorobenzoyl)-5-methoxy-2-methyl-1H-indol-3-yl)acetamido)heptanamido)-3,3-dimethylbutanoyl)-4-hydroxy-N-((S)-1-(4-(4-methylthiazol-5-yl)phenyl)ethyl)pyrrolidine-2-carboxamide]
cytotoxicity [7]: did not show significant cytotoxicity
